Two molecules from ChEMBL document CHEMBL1821604, “Anticancer activity and cDNA microarray studies of a (RS)-1,2,3,5-tetrahydro-4,1-benzoxazepine-3-yl]-6-chloro-9H-purine, and an acyclic (RS)-O,N-acetalic 6-chloro-7H-purine” (Eur J Med Chem, 2011) can be followed below.

Assay type in all cases: functional
For test [1], the system named is HT-29. Nature of the test: Upregulation of COL1A1 gene expression in human HT-29 cells at IC50 after 48 hrs by cDNA microarray technique relative to control.
Test [2] relates to MCF7. Briefly: Down regulation of FLJ35954 gene expression in human MCF7 cells at IC50 after 48 hrs by cDNA microarray technique relative to control. In a few lines: (§1)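 Cells (8 × 10⁶) were cultured in DMEM with 10% heat-inactivated FBS at 37 °C under 5% CO₂. They were exposed for 48 h to compound at its IC₅₀, with DMSO-treated parallel cultures as controls (final DMSO ≤0.1% v/v). Total RNA was isolated by trizol/chloroform phase separation, RNeasy column cleanup and on-column DNase, then quantified by OD260/OD280. Expression was profiled by cDNA microarray relative to control.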

Test [3] relates to MCF7. Briefly: Down regulation of KIAA1533 gene expression in human MCF7 cells at IC50 after 48 hrs by cDNA microarray technique relative to control. Put shortly:
as §1

Test [4] relates to MCF7. Nature of the test: Down regulation of AF086546 gene expression in human MCF7 cells at IC50 after 48 hrs by cDNA microarray technique relative to control. In a few lines:
(§2)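 8 × 10⁶ cells exposed 48 h to compound at its IC50 concentration; total RNA isolated with trizol/chloroform and RNeasy columns including on-column DNase step; RNA quantified by OD 260/280; DMSO-treated cultures as control.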

Test [5] relates to MCF7. Nature of the test: Down regulation of HLA-DOB gene expression in human MCF7 cells at IC50 after 48 hrs by cDNA microarray technique relative to control. In a few lines: as §1
In test [6] the test system is MCF7. Briefly: Down regulation of EFHC2 gene expression in human MCF7 cells at IC50 after 48 hrs by cDNA microarray technique relative to control. Put shortly:
as §1

The test system of test [7] is MCF7. Nature of the test: Down regulation of AF147723 gene expression in human MCF7 cells at IC50 after 48 hrs by cDNA microarray technique relative to control. Put shortly:
as §2

Test [8] relates to HT-29. Nature of the test: Upregulation of AVIL gene expression in human HT-29 cells at IC50 after 48 hrs by cDNA microarray technique relative to control.
The subject of test [9] is HT-29. Nature of the test: Down regulation of GBP1 gene expression in human HT-29 cells at IC50 after 48 hrs by cDNA microarray technique relative to control. Put shortly:
as §1

Test [10] relates to HT-29. Briefly: Down regulation of NFATC1 gene expression in human HT-29 cells at IC50 after 48 hrs by cDNA microarray technique relative to control.
For test [11], the system named is MCF7. Briefly: Upregulation of PTPNS1 gene expression in human MCF7 cells at IC50 after 48 hrs by cDNA microarray technique relative to control.
The subject of test [12] is MCF7. Nature of the test: Upregulation of HOXB2 gene expression in human MCF7 cells at IC50 after 48 hrs by cDNA microarray technique relative to control.
Test [13] concerns MCF7. Briefly: Upregulation of FLJ10945 gene expression in human MCF7 cells at IC50 after 48 hrs by cDNA microarray technique relative to control.
Test [14] has as its system MCF7. Nature of the test: Down regulation of CORO2B gene expression in human MCF7 cells at IC50 after 48 hrs by cDNA microarray technique relative to control. In a few lines: as §2
Test [15] relates to MCF7. Nature of the test: Down regulation of ADAMTS3 gene expression in human MCF7 cells at IC50 after 48 hrs by cDNA microarray technique relative to control. Put shortly:
as §2

Test [16] deals with MCF7. Briefly: Down regulation of GLIPR1 gene expression in human MCF7 cells at IC50 after 48 hrs by cDNA microarray technique relative to control. Put shortly:
as §1

Test [17] relates to HT-29. Nature of the test: Down regulation of CKLFSF5 gene expression in human HT-29 cells at IC50 after 48 hrs by cDNA microarray technique relative to control. Put shortly: as §2
Test [18] has as its system HT-29. Nature of the test: Down regulation of ORM1 gene expression in human HT-29 cells at IC50 after 48 hrs by cDNA microarray technique relative to control.
Test [19] concerns HT-29. Briefly: Down regulation of DNAJC7 gene expression in human HT-29 cells at IC50 after 48 hrs by cDNA microarray technique relative to control. In a few lines: as §1
Test [20] relates to HT-29. Nature of the test: Down regulation of C20orf178 gene expression in human HT-29 cells at IC50 after 48 hrs by cDNA microarray technique relative to control. In a few lines:
as §2

Test [21] relates to HT-29. Nature of the test: Down regulation of SLC22A1 gene expression in human HT-29 cells at IC50 after 48 hrs by cDNA microarray technique relative to control.
The test system of test [22] is HT-29. Briefly: Down regulation of STK19 gene expression in human HT-29 cells at IC50 after 48 hrs by cDNA microarray technique relative to control.
Test [23] has as its system HT-29. Briefly: Down regulation of HIRA gene expression in human HT-29 cells at IC50 after 48 hrs by cDNA microarray technique relative to control. In a few lines:
as §1

Test [24] concerns HT-29. Briefly: Down regulation of AQP3 gene expression in human HT-29 cells at IC50 after 48 hrs by cDNA microarray technique relative to control. In a few lines:
as §2

Test [25] deals with HT-29. Nature of the test: Down regulation of BAZ2A gene expression in human HT-29 cells at IC50 after 48 hrs by cDNA microarray technique relative to control. In a few lines: as §2
Test [26] concerns HT-29. Briefly: Down regulation of LMNB1 gene expression in human HT-29 cells at IC50 after 48 hrs by cDNA microarray technique relative to control. In a few lines: as §1
Test [27] concerns MCF7. Nature of the test: Upregulation of MRPL49 gene expression in human MCF7 cells at IC50 after 48 hrs by cDNA microarray technique relative to control.
In test [28] the test system is MCF7. Briefly: Upregulation of MYCN gene expression in human MCF7 cells at IC50 after 48 hrs by cDNA microarray technique relative to control.
Test [29] concerns MCF7. Briefly: Down regulation of THC2438856 gene expression in human MCF7 cells at IC50 after 48 hrs by cDNA microarray technique relative to control.
Test [30] concerns MCF7. Nature of the test: Down regulation of CCT6B gene expression in human MCF7 cells at IC50 after 48 hrs by cDNA microarray technique relative to control. In a few lines: as §2
Test [31] relates to MCF7. Nature of the test: Down regulation of RHAG gene expression in human MCF7 cells at IC50 after 48 hrs by cDNA microarray technique relative to control.
For test [32], the system named is HT-29. Nature of the test: Upregulation of TUBB4 gene expression in human HT-29 cells at IC50 after 48 hrs by cDNA microarray technique relative to control.
Test [33] relates to HT-29. Briefly: Upregulation of LAMP3 gene expression in human HT-29 cells at IC50 after 48 hrs by cDNA microarray technique relative to control.
Test [34] deals with HT-29. Nature of the test: Upregulation of C1orf24 gene expression in human HT-29 cells at IC50 after 48 hrs by cDNA microarray technique relative to control.
Test [35] concerns HT-29. Briefly: Down regulation of KELCHL gene expression in human HT-29 cells at IC50 after 48 hrs by cDNA microarray technique relative to control. In a few lines:
as §1

Test [36] concerns HT-29. Nature of the test: Down regulation of GANAB gene expression in human HT-29 cells at IC50 after 48 hrs by cDNA microarray technique relative to control. In a few lines: as §1
Test [37] relates to HT-29. Nature of the test: Down regulation of GBGT1 gene expression in human HT-29 cells at IC50 after 48 hrs by cDNA microarray technique relative to control. In a few lines: as §1
Test [38] relates to HT-29. Briefly: Down regulation of RXRB gene expression in human HT-29 cells at IC50 after 48 hrs by cDNA microarray technique relative to control.

Turning to `COC(CN(c1ccccc1CO)S(=O)(=O)c1ccccc1[N+](=O)[O-])n1cnc2ncnc(Cl)c21` (racemic), the “fold change (FC)” value with HT-29 [1] was 4.97; in the test on MCF7 [2], -2.06; in the test with MCF7 [3], -2.09; with MCF7 [4], -2.14; with MCF7 [5] it was -2.26; in the test with MCF7 [6] it was -2.27. Also, the “fold change (FC)” value is recorded as -2.66 in the test on MCF7 [7]; 2.46 in the test on HT-29 [8]; -2.47 in the test with HT-29 [9]; -2.78 in the test with HT-29 [10]; 2.89 in the test on MCF7 [11]; 2.74 in the test on MCF7 [12]. For the same molecule, the “fold change (FC)” value was 2.07 in the test on MCF7 [13], -2.01 in the test on MCF7 [14], -2.06 with MCF7 [15] and -2.12 with MCF7 [16].
In the case of `O=C(OCC1c2ccccc2-c2ccccc21)N1CC(n2cnc3c(Cl)ncnc32)OCc2ccccc21` (racemic), the “fold change (FC)” value with HT-29 [17] was -2.19; with HT-29 [18], -2.19; with HT-29 [19], -2.2; in the test on HT-29 [20] it was -2.21; in the test on HT-29 [21] it was -2.27; with HT-29 [22], -2.34. Further, the “fold change (FC)” value in the test with HT-29 [23] is -2.35; with HT-29 [24], -2.53; in the test on HT-29 [25] it was -2.65; with HT-29 [26] it was -3; in the test on MCF7 [27] it was 3.12; with MCF7 [28] it was 2.98. Also, the “fold change (FC)” value is recorded as -3.05 in the test with MCF7 [29]; -3.22 in the test on MCF7 [30]; -6.26 in the test with MCF7 [31]; 3.23 in the test on HT-29 [32]; 2.91 in the test with HT-29 [33]; 2.44 with HT-29 [34]. The “fold change (FC)” value with HT-29 [35] was -2.02; with HT-29 [36], -2.04; in the test with HT-29 [37], -2.07; in the test with HT-29 [38] it was -2.1.
